The term IC50 denotes the concentration that gives 50% inhibition.

Series [1] relates to MCF7. Nature of the series: Cytotoxicity against human MCF7 cells assessed as reduction in cell growth after 72 hrs by cell titer glo assay. It counts as functional, cell-based. As to conditions: MCF7, 72 h. The procedure, abridged:
(§1)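 IC50, the concentration giving 50% inhibition of cell growth, was read from plots of inhibition against concentration. Values were calculated from three independent experiments.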
On the technique in general: In ATP-based viability assays light output follows the ATP content of the culture.

Series [2] is described as follows: Cytotoxicity against human MCF10 cells assessed as cell viability at 33.3 uM after 72 hrs by cell titer glo assay. As to conditions: read-out: Activity. It counts as cell-based. The procedure, abridged:
(§2)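 The highest concentration tested was 33.3 μM, in a series running down to 0.0152 μM. Results came from three independent experiments.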

For series [3], the system named is HeLa. Nature of the series: Cytotoxicity against human HeLa cells assessed as reduction in cell growth after 72 hrs by cell titer glo assay. It counts as functional, cell-based.
Series [4] can be described thus: Cytotoxicity against human MIAPaCa2 cells assessed as cell viability at 33.3 uM after 72 hrs by cell titer glo assay. Type of series: functional. The settings on record: MIA PaCa-2, 72 h, read-out: Activity. The procedure, abridged: as §2
Series [5] can be described thus: Cytotoxicity against human MIAPaCa2 cells assessed as reduction in cell growth after 72 hrs by cell titer glo assay. As to conditions: MIA PaCa-2, 72 h. It counts as functional, cell-based.
For series [6], the system named is MDA-MB-231. Nature of the series: Cytotoxicity against human MDA-MB-231 cells assessed as reduction in cell growth after 72 hrs by cell titer glo assay. Type of series: functional, cell-based. The settings on record: MDA-MB-231, 72 h. The procedure, abridged:
as §1

Series [7] deals with MDA-MB-231. Kind of series: Cytotoxicity against human MDA-MB-231 cells assessed as cell viability at 33.3 uM after 72 hrs by cell titer glo assay. It counts as functional. The settings on record: MDA-MB-231, 72 h, read-out: Activity. The procedure, abridged:
as §2

Series [8] relates to MCF7. Nature of the series: Cytotoxicity against human MCF7 cells assessed as cell viability at 33.3 uM after 72 hrs by cell titer glo assay. It counts as functional. As to conditions: MCF7, 72 h, read-out: Activity. Put shortly: as §2
Series [9] relates to MCF10. Nature of the series: Cytotoxicity against human MCF10 cells assessed as reduction in cell growth after 72 hrs by cell titer glo assay. Type of series: cell-based. The settings on record: MCF10, 72 h. The procedure, abridged:
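Non-tumour mammary epithelial cells exposed to an 8-point series (33.3, 11.1, 3.7, 1.23, 0.41, 0.137, 0.0457, 0.0152 μM). IC50 is the concentration giving 50% growth inhibition, read from the plot of inhibition against concentration and calculated from three independent experiments.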

Series [10] relates to HeLa. Nature of the series: Cytotoxicity against human HeLa cells assessed as cell viability at 33.3 uM after 72 hrs by cell titer glo assay. It counts as functional. The settings on record: read-out: Activity. The procedure, abridged: as §2

Take `O=C1c2ccccc2C(=O)c2c(O)c(C(O)C/C=C/c3ccccc3Cl)cc(O)c21` (stereo unspecified): the figures for the IC50 in series [1] and in series [3] were 31.5 µM and 27.2 µM, respectively. Besides, the viability at 72 h, 33.3 µM in series [2] is > 50%. For the same compound, the viability at 33.3 µM in [4] is > 50%.

For `O=C1c2ccccc2C(=O)c2c(O)c(C(O)C/C=C/c3cccc(F)c3)cc(O)c21` (stereo unspecified), the IC50 in series [5] is 26.3 µM; in series [1], 32.1 µM; in series [6], 26.5 µM; in [3], 25.2 µM. In series [2], the viability at 72 h, 33.3 µM was > 50%.

For `Cc1cccc(/C=C/CC(O)c2cc(O)c3c(c2O)C(=O)c2ccccc2C3=O)c1` (stereo unspecified), the results for the IC50 in [5], in series [1] and in series [3] were 28.5 µM, 32.8 µM and 27.2 µM, respectively. Also, the viability at 72 h, 33.3 µM in series [2] was > 50%. Also, in [7], the viability at 33.3 µM was > 50%.

As to `O=C1C2=C(C(=O)c3ccccc31)C(O)C1=C(O)CC(c3ccccc3)C1=C2O` (stereo unspecified), the IC50 in [5] was 27.7 µM; in [6], 28.8 µM; in series [3], 29.2 µM. Further, the viability at 33.3 µM in [8] is > 50%. Moreover, in [2], the viability at 72 h, 33.3 µM is > 50%.

`O=C1c2ccccc2C(=O)c2c(O)c(C(O)C/C=C/c3cccc(Br)c3)cc(O)c21` (stereo unspecified): the IC50 in series [5] stood at 27.6 µM; in [1], 31.7 µM; in series [3], 29.1 µM. Moreover, the viability at 72 h, 33.3 µM in [2] was > 50%. Moreover, the viability at 33.3 µM in series [7] was > 50%.

As for `O=C1c2ccccc2C(=O)c2c(O)c(C(O)C/C=C/c3ccc(Cl)cc3)cc(O)c21` (stereo unspecified), the IC50 in [5] worked out at 27.4 µM; in series [1], 32.3 µM; in series [6], 28.5 µM; in series [3] it was 27.4 µM. In series [2], the viability at 72 h, 33.3 µM is > 50%.

Consider `O=C1c2ccccc2C(=O)c2c(O)c(C(O)C/C=C/c3ccccc3)cc(O)c21` (stereo unspecified), for which the viability at 33.3 µM in series [8], in [7] and in [4] was > 50% throughout. For the same compound, the viability at 72 h, 33.3 µM in series [2] is > 50%. Also, in series [3], the IC50 is 18.6 µM.

With `CC(C)=CC[C@@H](O)C1=CC(=O)c2c(O)ccc(O)c2C1=O` [SHIKONIN], the half-inhibitory concentration (IC50) is 0.04 µM in series [5]; 5.49 µM in [1]; 3.94 µM in series [6]; 4.56 µM in series [9]; 6.42 µM in series [3].

Consider `COc1ccc(/C=C/CC(O)c2cc(O)c3c(c2O)C(=O)c2ccccc2C3=O)cc1` (stereo unspecified), for which the 50% inhibitory concentration (IC50) stood at 26.3 µM in series [5], 32.8 µM in [1], 26.9 µM in series [6] and 24.1 µM in series [3]. Moreover, in series [2], the viability at 72 h, 33.3 µM is > 50%.

In the case of `Cc1ccccc1/C=C/CC(O)c1cc(O)c2c(c1O)C(=O)c1ccccc1C2=O` (stereo unspecified), the IC50 in series [5] came out at 26.1 µM; in series [1], 32.8 µM; in [3] it was 28.3 µM. For the same compound, the viability at 72 h, 33.3 µM in series [2] is > 50%. In addition, the viability at 33.3 µM in series [7] was > 50%.

For `O=C1c2ccccc2C(=O)c2c(O)c(C(O)C/C=C/c3ccc(F)cc3)cc(O)c21` (stereo unspecified), the IC50 in series [5] was found to be 23.2 µM; in series [1], 28.5 µM; in series [6] it was 28 µM; in [3] it was 32.9 µM. Also, in series [2], the viability at 72 h, 33.3 µM is > 50%.

For the compound `COc1ccccc1/C=C/CC(O)c1cc(O)c2c(c1O)C(=O)c1ccccc1C2=O` (stereo unspecified), the viability at 33.3 µM in series [8], in series [7] and in series [4] was > 50% throughout. Also, the viability at 72 h, 33.3 µM in series [2] was > 50%. Moreover, the IC50 in [3] was 29 µM.

For `O=C1c2ccccc2C(=O)c2c(O)c(C(O)C/C=C/c3ccc(Br)cc3)cc(O)c21` (stereo unspecified), the viability at 33.3 µM in [10], in series [8], in series [7] and in series [4] was > 50% in each case. Moreover, in [2], the viability at 72 h, 33.3 µM was > 50%.

Turning to `Cc1ccc(/C=C/CC(O)c2cc(O)c3c(c2O)C(=O)c2ccccc2C3=O)cc1` (stereo unspecified), the viability at 33.3 µM in series [8], in series [7] and in [4] was > 50% in each case. Besides, in [2], the viability at 72 h, 33.3 µM was > 50%. In addition, the half-maximal inhibitory concentration (IC50) in series [3] was found to be 29 µM.

As for `O=C1c2ccccc2C(=O)c2c(O)c(C(O)C/C=C/c3cccc(Cl)c3)cc(O)c21` (stereo unspecified), the IC50 came to 26.4 µM in [5], 32.2 µM in series [1], 31.2 µM in series [6] and 25.8 µM in [3]. For the same compound, in series [2], the viability at 72 h, 33.3 µM was > 50%.

Regarding `O=C1c2ccccc2C(=O)c2c(O)c(C(O)C/C=C/c3ccccc3Br)cc(O)c21` (stereo unspecified), the IC50 in [5] was 27.1 µM; in series [1], 31.1 µM; in series [6], 30.7 µM; in [3], 25.6 µM. Also, in series [2], the viability at 72 h, 33.3 µM was > 50%.

Consider `COc1cccc(/C=C/CC(O)c2cc(O)c3c(c2O)C(=O)c2ccccc2C3=O)c1` (stereo unspecified), for which the values for the IC50 in [5] and in series [3] were 27.1 µM and 28 µM, respectively. The viability at 33.3 µM in [8] and in series [7] was > 50% throughout. The viability at 72 h, 33.3 µM in series [2] was > 50%.

For the compound `O=C1c2ccccc2C(=O)c2c(O)c(C(O)C/C=C/c3ccccc3F)cc(O)c21` (stereo unspecified), the 50% inhibitory concentration (IC50) in series [5] was 27.3 µM; in series [6], 29.2 µM; in series [3], 28.7 µM. Besides, the viability at 33.3 µM in series [8] is > 50%. For the same compound, in series [2], the viability at 72 h, 33.3 µM was > 50%.

As for `COc1cccc2c1C(=O)c1c(O)c3c(c(O)c1C2=O)C[C@@](O)(C(=O)CO)C[C@@H]3O[C@H]1C[C@H](N)[C@H](O)[C@H](C)O1` [DOXORUBICIN], the IC50 in [6] and in series [9] was 0.16 µM in each case.

For the origin of these results see ChEMBL document CHEMBL3797090, “One-pot synthesis of 1,4-dihydroxy-2-((E)-1-hydroxy-4-phenylbut-3-enyl)anthracene-9,10-diones as novel shikonin analogs and evaluation of their antiproliferative activities” (Bioorg Med Chem Lett, 2016).
